Measurements reported in ChEMBL document CHEMBL4699667, “Discovery of the Potent, Selective, Orally Available CXCR7 Antagonist ACT-1004-1239” (J Med Chem, 2020).
In brackets after ≈: the same amount, converted by molar mass.

Assays:
physchem [1] = conditions: octanol/water, pH 7.4
physchem [2] = experiment: physchem
[3] = Solubility in FaSSIF-V1 medium; type: physicochemical
[4] = Aqueous solubility at pH 7; type: physicochemical
[5] = Solubility in FeSSIF-V1 medium; type: physicochemical
[6] = Cmax in DBA/1 mouse plasma at 1 mg/kg, po administered as single dose measured after 0.5 hrs; type: ADME, organism-based; set-up: route oral, time 0.5 hrs, dose 1 mg/kg
In short: (§1)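 Naive male DBA/1 mice received one oral dose within the 1–100 mg/kg range, alongside a vehicle group. Compound plasma concentration was measured at 0.5, 6 or 24 h post-dose, with n = 3–5 per dose group. Values are mean + SEM, and the limit of quantification was 1.52 ng/mL.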

[7] = Tmax in DBA/1 mouse at 1 to 100 mg/kg, po administered as single dose measured after 0.5 to 24 hrs; type: ADME, organism-based; conditions: in vivo, dose 1-100 mg/kg, time 0.5-24 hrs
In short: as §1

[8] = Plasma concentration in DBA/1 mouse plasma at 30 mg/kg, po administered as single dose measured after 24 hrs; type: ADME, organism-based
In short: as §1

[9] = Plasma concentration in DBA/1 mouse plasma at 100 mg/kg, po administered as single dose measured after 24 hrs; type: ADME, organism-based
In short: as §1

[10] = Cmax in DBA/1 mouse plasma at 100 mg/kg, po administered as single dose measured after 0.5 hrs; type: ADME, organism-based; set-up: route oral, dose 100 mg/kg, time 0.5 hrs
In short: as §1

[11] = Drug level in plasma of DBA/1 mouse at 1 to 100 mg/kg, po administered as single dose measured after 0.5 to 24 hrs; type: ADME, organism-based; conditions: in vivo, dose 1-100 mg/kg, time 0.5-24 hrs
In short: as §1

[12] = Oral bioavailability in Wistar rat at 10 mg/kg after 24 hrs by LC-MS-MS analysis; type: ADME, organism-based; conditions: in vivo
In short: (§2)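 Rats received a single oral dose of 10 mg/kg (n = 3). Parameters are averages and Tmax is the median. Plasma was sampled at 8 h post-dose, among other times. Bioavailability is referenced to the 1 mg/kg iv dose (n = 2).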

[13] = Tmax in beagle dog at 1 mg/kg, po after 24 hrs by LC-MS-MS analysis; type: ADME, organism-based, Canis lupus familiaris; conditions: in vivo
In short: (§3)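 Dogs received a single oral dose of 1 mg/kg (n = 2). Parameters are averages and Tmax is the median. Plasma was sampled at 8 h post-dose, among other times. Bioavailability is referenced to the 1 mg/kg iv dose (n = 2).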

[14] = Plasma concentration in beagle dog at 1 mg/kg, po after 8 hrs by LC-MS-MS analysis; type: ADME, organism-based, Canis lupus familiaris
In short: as §3

[15] = Volume of distribution at steady state in Wistar rat at 1 mg/kg, iv after 24 hrs by LC-MS-MS analysis; type: ADME, organism-based; conditions: in vivo, read-out: Vdss
In short: (§4)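 Single intravenous dose of 1 mg/kg in rat and in dog, with n = 2 animals per species. Parameters are reported as averages. Blood clearance is plasma clearance corrected for blood/plasma partitioning and expressed as a fraction of liver blood flow.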

[16] = AUC (0 to infinity) in Wistar rat at 1 mg/kg, iv after 24 hrs by LC-MS-MS analysis; type: ADME, organism-based; set-up: route intravenous, dose 1 mg/kg, time 24 hrs; conditions: in vivo
In short: as §4

[17] = Cmax in Wistar rat at 10 mg/kg, po after 24 hrs by LC-MS-MS analysis; type: ADME, organism-based; set-up: route oral, time 24 hrs, dose 10 mg/kg; conditions: in vivo
In short: as §2

[18] = AUC (0 to last) in beagle dog at 1 mg/kg, po after 24 hrs by LC-MS-MS analysis; type: ADME, organism-based, Canis lupus familiaris; set-up: route oral, time 24 hrs, dose 1 mg/kg; conditions: in vivo
In short: as §3

[19] = Oral bioavailability in beagle dog at 1 mg/kg after 24 hrs by LC-MS-MS analysis; type: ADME, organism-based, Canis lupus familiaris; conditions: in vivo
In short: as §3

[20] = AUC (0 to infinity) in beagle dog at 1 mg/kg, iv after 24 hrs by LC-MS-MS analysis; type: ADME, organism-based, Canis lupus familiaris; set-up: route intravenous, dose 1 mg/kg, time 24 hrs; conditions: in vivo
In short: as §4

[21] = Cmax in beagle dog at 1 mg/kg, po after 24 hrs by LC-MS-MS analysis; type: ADME, organism-based, Canis lupus familiaris; set-up: route oral, dose 1 mg/kg, time 24 hrs; conditions: in vivo
In short: as §3

[22] = AUC (0 to last) in Wistar rat at 10 mg/kg, po after 24 hrs by LC-MS-MS analysis; type: ADME, organism-based; set-up: route oral, dose 10 mg/kg, time 24 hrs; conditions: in vivo
In short: as §2

[23] = Plasma concentration in Wistar rat at 10 mg/kg, po after 8 hrs by LC-MS-MS analysis; type: ADME, organism-based
In short: as §2

[24] = Tmax in Wistar rat at 10 mg/kg, po after 24 hrs by LC-MS-MS analysis; type: ADME, organism-based; conditions: in vivo
In short: as §2

[25] = Volume of distribution at steady state in beagle dog at 1 mg/kg, iv after 24 hrs by LC-MS-MS analysis; type: ADME, organism-based, Canis lupus familiaris; conditions: in vivo, read-out: Vdss
In short: as §4

Compound	logD (physchem [1])	pKa (physchem [2])	other results
CN1CC[C@H](NC(=O)c2cc(-c3ccc(F)cc3F)on2)[C@@H](C(=O)NC2(c3ncccn3)CC2)C1	1.7	7.3	
O=C(N[C@H]1CCN(CC2(F)CC2)C[C@@H]1C(=O)NC1(c2ncccn2)CC1)c1cc(-c2ccc(F)cc2F)on1	2.7	6.2	
O=C(N[C@H]1CCN(CCCF)C[C@@H]1C(=O)NC1(c2ncccn2)CC1)c1cc(-c2ccc(F)cc2F)on1	2.2	6.8	
O=C(NC1CCN(C2CCCCC2)CC1)c1noc(-c2ccc(F)cc2F)n1	1.6		
C[C@@H](NC(=O)[C@H]1CN(C2CCCCC2)CC[C@@H]1NC(=O)c1cc(-c2ccc(F)cc2F)on1)c1ccccn1	3.9		solubility [3]: 38 µg/mL (≈ 70.7 µM); solubility [4]: 4 µg/mL (≈ 7.44 µM); solubility [5]: > 910 µg/mL
O=C(N[C@H]1CCN(C2CCC2)C[C@@H]1C(=O)NC1(c2ncccn2)CC1)c1cc(-c2ccc(F)cc2F)on1	2.9	7.4	
COCCN1CC[C@H](NC(=O)c2cc(-c3ccc(F)cc3F)on2)[C@@H](C(=O)NC2(c3ncccn3)CC2)C1	1.9	6.7	
CC(C)(NC(=O)[C@H]1CN(C2CCCCC2)CC[C@@H]1NC(=O)c1cc(-c2ccc(F)cc2F)on1)c1ccccn1	3.8		
CCN1CC[C@H](NC(=O)c2cc(-c3ccc(F)cc3F)on2)[C@@H](C(=O)NC2(c3ncccn3)CC2)C1	1.8	7.6	
O=C(N[C@H]1CCNC[C@@H]1C(=O)NC1(c2ncccn2)CC1)c1cc(-c2ccc(F)cc2F)on1	0.6	8.1	
C[C@@H](NC(=O)[C@H]1CN(C2CCCCC2)CC[C@@H]1NC(=O)c1cc(-c2ccc(F)cc2F)on1)c1ccccc1	> 4.1		
O=C(N[C@H]1CCN(CC2CC2)C[C@@H]1C(=O)NC1(c2ncccn2)CC1)c1cc(-c2ccc(F)cc2F)on1	2.5	7.7	Cmax [6]: 6 ng/mL; solubility [3]: 513 µg/mL (≈ 982 µM); Tmax [7]: 30 min; solubility [4]: 374 µg/mL (≈ 716 µM); concentration at 24 h [8]: < 1.52 ng/mL; solubility [5]: > 880 µg/mL; concentration at 24 h [9]: 14 ng/mL; Cmax [10]: 4280 ng/mL; Drug uptake [11]: Dose-dependent effect
CC(C)N1CC[C@H](NC(=O)c2cc(-c3ccc(F)cc3F)on2)[C@@H](C(=O)NC2(c3ncccn3)CC2)C1	1.8	8	
O=C(N[C@H]1CCN(C2CCCCC2)C[C@@H]1C(=O)NCc1ccccc1)c1cc(-c2ccc(F)cc2F)on1	> 4.1		
O=C(N[C@H]1CCN(C2CC2)C[C@@H]1C(=O)NC1(c2ncccn2)CC1)c1cc(-c2ccc(F)cc2F)on1	2.4	6.1	
CCCN1CC[C@H](NC(=O)c2cc(-c3ccc(F)cc3F)on2)[C@@H](C(=O)NC2(c3ncccn3)CC2)C1	2.5	7.6	
O=C(N[C@H]1CCN(C2CCCCC2)C[C@@H]1C(=O)NC1(c2ccccn2)CC1)c1cc(-c2ccc(F)cc2F)on1	> 3.8		
O=C(N[C@H]1CCN(C2CC(F)(F)C2)C[C@@H]1C(=O)NC1(c2ncccn2)CC1)c1cc(-c2ccc(F)cc2F)on1	2.9	5.2	
O=C(NC1CCN(C2CCCCC2)CC1)c1cc(-c2ccc(F)cc2F)on1			solubility [3]: 144 µg/mL (≈ 370 µM); solubility [4]: 15 µg/mL (≈ 38.5 µM); solubility [5]: 196 µg/mL (≈ 503 µM)
O=C(N[C@H]1CCN(C2CCCCC2)C[C@@H]1C(=O)NC1(c2ncccn2)CC1)c1cc(-c2ccc(F)cc2F)on1	2.9		
Cl.O=C(N[C@H]1CCN(CC2CC2)C[C@@H]1C(=O)NC1(c2ncccn2)CC1)c1cc(-c2ccc(F)cc2F)on1			bioavailability [12]: 35%; Tmax [13]: 1.5 h; concentration at 8 h [14]: 185 ng/mL; Vd [15]: 3.6 L/kg; AUC [16]: 238 ng·h/mL; Cmax [17]: 600 ng/mL; AUClast [18]: 3620 ng·h/mL; bioavailability [19]: 61%; AUC [20]: 5940 ng·h/mL; Cmax [21]: 314 ng/mL; AUClast [22]: 827 ng·h/mL; concentration at 8 h [23]: 18.3 ng/mL; Tmax [24]: 30 min; Vd [25]: 1.6 L/kg
O=C(N[C@H]1CCN(CC2CCC2)C[C@@H]1C(=O)NC1(c2ncccn2)CC1)c1cc(-c2ccc(F)cc2F)on1	3.1	7.7	
CC(=O)N1CC[C@H](NC(=O)c2cc(-c3ccc(F)cc3F)on2)[C@@H](C(=O)NC2(c3ncccn3)CC2)C1	1.6	< 2	
CN(C)C(=O)[C@H]1CN(C2CCCCC2)CC[C@@H]1NC(=O)c1cc(-c2ccc(F)cc2F)on1 (racemic)			solubility [3]: 569 µg/mL (≈ 1240 µM); solubility [4]: 192 µg/mL (≈ 417 µM); solubility [5]: 652 µg/mL (≈ 1420 µM)
